Read-outs that look alike come from different tables or passages of the source.
Columns and labels:
[1] = tested on: HeLa cells; settings: read-out: IC50 cytotoxicity against HeLa cells; HeLa cells ref 40; cited from earlier work
[2] = tested on: HeLa cells; test: Cellular morphology by light microscopy; assay type: cell-based, human; settings: 48 h of exposure, concentrations from 2.5 to 20 μM
How it was run: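 HeLa cells in RPMI were seeded at 5 × 10^3 cells per well on poly-D-lysine-coated glass-bottom imaging plates. Next day they were treated with 20, 5 or […] μM test compound. Live-cell imaging used an inverted microscope with an incubation chamber supplied with 5% CO2 and a 100× oil objective. Images were taken after 48 h of treatment.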

[3] = tested on: HeLa cells; test: Cytotoxicity testing using MTT, dose–response; assay type: cell-based, human
How it was run: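 HeLa cells grown in RPMI 1640 with 10% FBS, 2 mM L-glutamine and 1% antibiotics at 37 °C, 5% CO2. Seeded at 10 × 10^3 cells per well and left to adhere overnight. The whole medium was replaced with test compound in medium for 48 h. MTT (4 mg mL−1 in PBS) was added for 4 h, then cells were centrifuged and formazan dissolved in DMSO. Absorbance at 590/640 nm. Viability given as percent of untreated control.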

[4] = tested on: Aspergillus fumigatus (BCC020_2845); test: Antifungal activity, broth two-fold microdilution; assay type: cell-based; settings: 30 °C, 48 h, tested 75 to 0.036 μM; NA = no activity at 75 μM
How it was run: (§1)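 Two-fold broth microdilution per CLSI M100-S20. Compounds were serially diluted from 75 to 0.036 μM in Mueller Hinton broth with 2% glucose. Inoculum from an overnight culture, about 5 × 10^5 CFU mL−1 final. Incubated aerobically at 30 °C for 48 h. Solvent control: medium with 50% DMSO in methanol. Fluconazole (32 to 0.0625 μg mL−1) served as positive control. MIC was the lowest concentration showing some growth inhibition. Triplicate.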

[5] = tested on: HeLa cells; test: Membrane damage by LDH leakage; assay type: cell-based, human
How it was run: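 HeLa cells were seeded at 1 × 10^4 per well. At 30 min, 45 min, 1, 2, 3 and 6 h after treatment, LDH release was measured with the CytoTOX One membrane-integrity kit. Lysis solution gave maximum leakage. Fluorescence (ex 560/em 590) was expressed as percent of maximum LDH leakage.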

[6] = tested on: Alternaria alternata (BCC020_0609); test: Antifungal activity, broth two-fold microdilution; assay type: cell-based; settings: 30 °C, 48 h, tested 75 to 0.036 μM; NA = no activity at 75 μM
How it was run: as §1

[7] = tested on: Saccharomyces cerevisiae P23; test: Membrane permeabilization assay; assay type: cell-based; settings: S. cerevisiae, 5 and 10 μM
How it was run: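 S. cerevisiae P23 was grown aerobically in YEPG at 30 °C to mid-log phase (OD450 about 0.5). Cells were harvested, washed and resuspended to OD450 about 0.2 in 0.15 M citrate–phosphate buffer, pH 6.0, with 0.5% glucose and 10 μM propidium iodide. Test compound was added at 1, 5 or 10 μM final. PI uptake was followed as fluorescence (ex 515/em 620) at 25 °C. Controls: 10 μM melittin (positive) and buffer (baseline). Two sets of experiments, with no background subtraction.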

[8] = tested on: HeLa cells; test: Recovery experiments; assay type: cell-based, human; settings: 5 and 10 μM, exposure 1–8 h, then 48 h recovery, MTT
[9] = Lipid bilayer experiments; settings: planar DOPC/DOPE membranes, 50 mV
How it was run: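 Black lipid bilayers were painted from 3% (w/v) DOPC/DOPE 2:1 (w/w) in n-decane/butanol 9:1 across a 0.5 mm aperture. Both compartments held 10 mM Tris, 1 M KCl, pH 7.4, at 25 °C. Test compound (5 or 10 μM) was added to the cis side. Current was recorded with Ag/AgCl electrodes at 50 mV, cis positive, with traces of 120 s.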

Row | Substance | IC50 [1] [nM] | cellular morphology (in words) [2] | reduction of cell viability / inhibition ([3]; MTT, 48 h, at higher concentrations (5–20 μM)) [%] | IC50 ([3]; read-out: IC50 against HeLa cells (MTT assay), 48 h treatment) [nM] | MIC A. fumigatus [4] [µM] | LDH leakage (in words) ([5]; early time points up to 2 h) | LDH accumulated in the medium, % of positive control ([5]; only after 3 h) | MIC A. alternata [6] [µM] | membrane permeabilization, PI entry into yeast cells (in words) [7] | cell viability after compound washout and recovery (in words) [8] | pore-forming activity / membrane permeabilization (in words) ([9]; 5 μM) | typical transmembrane electrical current ([9]; 10 μM)
1 | Iturin A | 1730 |  |  |  |  |  |  |  |  |  |  | 
2 | minutissamide A [Compound 1] |  | cell shrinkage and membrane rupture | 70 | 2800 | 37.5 | No LDH leakage | up to 30% | 75 | No membrane disruption was detectable | easily tolerated by the cells for the first two hours | almost completely inactive | about 10 pA
